LMPTP inh: LMPTP phosphatase inhibitors, primary screen, biochemical, fluorescence intensity, uHTS | 0.22% of 360,000 active | Low molecular weight phosphotyrosine protein phosphatase (Homo sapiens), P24666 | inhibition, % at 20 µM | recombinant LMPTP-A, OMFP fluorogenic substrate | AID 651560, 2012;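 active = compounds that cut the enzyme signal by at least half of the control window in the single-dose screen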;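 also: plate controls were DMSO wells with enzyme plus substrate for no effect and substrate without enzyme for full effect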
Target sequence (P24666 whole entry, looked up): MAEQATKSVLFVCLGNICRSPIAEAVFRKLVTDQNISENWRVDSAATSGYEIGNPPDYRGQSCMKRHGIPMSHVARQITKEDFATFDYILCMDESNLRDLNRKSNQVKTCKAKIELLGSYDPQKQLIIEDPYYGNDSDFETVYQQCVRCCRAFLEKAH
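Material: LMPTP-A; amount: 0.625 nM enzyme; doses: single 20 µM dose; times: reaction 50 min, room temperature, dark; technique: fluorescence intensity of OMFP turnover product; benchmarks: no-enzyme and uninhibited controls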
SUMO1-SIM PPI: modulators of SUMO1 protein-protein interactions, primary screen, biochemical, uHTS. 0.33% of 360,000 active. Small ubiquitin-related modifier 1 (Homo sapiens), P63165. SUMO1 binding to a labelled peptide, TR-FRET, 1 h. inhibition, % at 20 µM; in the data active = inhibition above about 37%
Target sequence (P63165 whole entry, looked up): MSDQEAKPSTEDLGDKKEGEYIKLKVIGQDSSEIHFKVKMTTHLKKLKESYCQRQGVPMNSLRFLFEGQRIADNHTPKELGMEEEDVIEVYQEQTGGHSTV
DNMT1 inh: human DNMT1 methyltransferase inhibitors, primary screen, biochemical, molecular beacon, fluorescence, HinP1I cleavage, uHTS. 0.83% of 360,000 active. inhibition (reported as % activation of signal), % at 10 µM. DNA (cytosine-5)-methyltransferase 1 (Homo sapiens), P26358; in the data active = inhibition above about 50%
Scp1 inh: Scp-1 phosphatase inhibitors, primary screen, biochemical, colorimetric, uHTS | Carboxy-terminal domain RNA polymerase II polypeptide A small phosphatase 1 (Homo … | Recombinant Scp1, phosphopeptide, malachite green phosphate absorbance | inhibition, % at 20 µM | 0.88% of 340,000 active | AID 493091, 2011;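 active = inhibition above about 50% at 20 µM, limit read from the data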;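 also: plate controls were DMSO wells with enzyme for no effect and wells lacking enzyme for full effect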
Target sequence (Q9GZU7 76-261 limits assumed): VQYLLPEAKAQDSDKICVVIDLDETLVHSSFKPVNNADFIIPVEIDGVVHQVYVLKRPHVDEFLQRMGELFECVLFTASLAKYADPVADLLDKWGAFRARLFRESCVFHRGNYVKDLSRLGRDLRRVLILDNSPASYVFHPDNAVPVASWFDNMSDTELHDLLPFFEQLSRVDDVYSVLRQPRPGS
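Test system: SCP-1 phosphatase catalytic domain, residues 76-261; measured by: colorimetric phosphate reagent with accelerator and stabiliser, absorbance at 630 nm; timing: enzyme reaction 45 min at room temperature, colour 5 min, stabilisation 30 min; also added: Phosphorylated 17-residue peptide substrate; compound dosing: one concentration, 20 µM, with 1.0% DMSO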
GRK2 inh: compounds blocking aptamer binding on GRK2 – biochemical, human GRK2, bead flow cytometry, HTS, primary screen; Beta-adrenergic receptor kinase 1 (Homo sapiens), P25098; FAM-aptamer displacement from GRK2; inhibition of aptamer binding, % at 10 µM; 0.59% of 330,000 active; AID 488847, 2010;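 active = inhibition of aptamer binding above 40%, roughly 3 SD of noise, on plates passing a quality check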;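 also: median bead fluorescence of bound FAM aptamer so fluorescent compounds give negative values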
STEP block: STEP phosphatase inhibitors, primary screen, biochemical, fluorescence intensity, uHTS | Tyrosine-protein phosphatase non-receptor type 5 (Homo sapiens), P54829 | recombinant STEP, OMFP fluorogenic substrate | inhibition, % at 20 µM | 0.25% of 360,000 active | AID 588621, 2011;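 active = inhibition at 20 µM, scaled per plate between control wells, above about 37%, limit read from the data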;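 also: 0% = DMSO with enzyme and substrate and 100% = substrate only without enzyme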
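Assay system: isolated STEP enzyme / Timing: 20 min at room temperature, dark / Doses: 20 µM, 1% DMSO / Technique: fluorescence intensity, excitation 480 nm, emission 540 nm / Reagent: fluorogenic phosphatase substrate OMFP at 25 µM final / Measure: percent inhibition scaled to no-enzyme and uninhibited-enzyme controls, plate-pattern corrected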
Active calls of the source: *; x = no result shown. Hits are enriched below; roughly 2.2% of the tested compounds scored in any of these assays.

SMILES | LMPTP inh | SUMO1-SIM PPI | DNMT1 inh | Scp1 inh | GRK2 inh | STEP block
O=C1NC(=O)N(c2ccc3c(c2)OCO3)C(=O)/C1=C/c1ccsc1 | -0.9 | 8.9 | 4.2 | 8.8 | 7.0 | 1.1
CN1C(=O)/C(=C/C=C/c2ccco2)C(=O)NC1=S | 12.0 | 54.4* | 93.6* | 98.2* | 2.0 | 35.5
Cc1nc2cc(OC(=O)N(C)Cc3cccc(-c4ccncc4)c3)ccc2s1 | 0.1 | 5.0 | x | x | x | x
COc1ccc2c(c1)NP(=S)(c1ccccc1)N2C (configuration not stated) | 1.1 | 1.8 | -23.2 | -6.8 | x | -3.9
COc1ccc(C2=CC(c3ccc4c(c3)OCO4)c3c(c4ccccc4oc3=O)O2)cc1OC (configuration not stated) | 1.8 | -3.3 | -4.5 | -5.3 | x | 1.1
Clc1ccc(C(c2ccc(Cl)cc2)n2cc[n+](CC(OCc3ccc(Cl)cc3Cl)c3ccc(Cl)cc3Cl)c2)cc1 (configuration not stated) | 32.0 | 80.4* | -54.8 | -0.7 | 0.0 | 8.3
COc1ccc(P2(=O)Nc3ccccc3N2)cc1 | 0.8 | -4.1 | 20.7 | 55.4* | 13.0 | 11.0
CC(=O)OC1CC2OC3C=C(C)CCC3(C)C1(C)C21CO1 (configuration not stated) | 0.3 | 1.6 | -2.9 | x | x | 1.8
CC1(C(=O)O)CC12c1ccccc1-c1ccccc12 (configuration not stated) | -2.2 | 5.3 | -0.2 | -2.8 | x | -1.0
O=c1[nH]c(=O)n(Cc2ccco2)c(O)c1C=NCc1cccs1 | -1.0 | 0.3 | 15.2 | 0.8 | 3.0 | 1.2
C=Cc1cc(OC)c2c(c1)c(=O)oc1c2cc(OC)c2c(O)ccc(C3OC(C)C(O)C(C)(O)C3O)c21 (configuration not stated) | 11.2 | 48.1* | 62.1* | 81.5* | x | 8.1
Cc1ccc(-n2c(C)cc(/C=C3/C(=O)NC(=O)N(Cc4ccco4)C3=O)c2C)cc1 | 2.2 | 0.9 | 41.2 | 8.7 | 13.0 | 1.9
O=C1NC(=O)N(c2ccc3c(c2)OCO3)C(=O)/C1=C/c1cccs1 | -2.0 | 6.0 | 4.5 | -5.6 | 44.0* | -2.3
O=C1C(=O)c2ccccc2-c2ccccc21 | 51.2* | 31.9 | 105.1* | -9.0 | 28.0 | 36.2*
Cc1ccc(N2C(=O)NC(=O)/C(=C\C=C\c3ccco3)C2=O)cc1C | 0.5 | 2.6 | 66.5* | 0.1 | 7.0 | -0.3
O=c1[nH]c(=S)n(Cc2ccco2)c(O)c1C=NCc1cccs1 | 65.4* | 5.6 | 48.9 | 35.9 | 0.0 | -0.3
CN(C)C1C(=O)C(C(N)=O)=C(O)C2(O)C(=O)C3=C(O)c4c(O)cccc4C(C)(O)C3C(O)C12 (configuration not stated) | 51.8* | 8.2 | 52.9* | 16.5 | 3.0 | 6.3
CC(CC(C#N)(c1ccccc1)c1ccccc1)N1CCOCC1 (configuration not stated) | -0.3 | -0.3 | 2.5 | -6.7 | x | -3.6
Cc1nc2ccccn2c1P(=S)(c1ccccc1)c1ccccc1 | -0.4 | 2.3 | 0.5 | x | x | 1.9
COc1ccc(-c2nc3ccccc3c(=O)n2-c2nccs2)cc1 | -1.2 | 41.6* | -9.5 | -9.0 | 2.0 | -5.2
O=C(O)C1C(C(=O)O)C2(Cl)C(Cl)=C(Cl)C1(Cl)C2(Cl)Cl (configuration not stated) | 64.6* | 22.2 | 27.8 | -15.2 | 1.0 | 10.2

Assay outcomes deposited in PubChem BioAssay by several laboratories.
